# Rows were chosen to be rich in hits. Some 1.1% of all compounds tested hit in one or more screens of this group.
# PglD inh – PglD (C. jejuni) enzyme inhibition; purified PglD enzyme, DTNB colorimetric CoA detection; inhibition, % at 12.5 µM; 360,000 compounds, 0.098% hits; AID 602405; in the data active = inhibition above about 16%, passing the limit was not always enough
# miR-122 sensor – inhibitors of miR-122 in Huh7 cells. 340,000 compounds, 0.3% hits. activation (reporter increase), % at 12.5 µM. Huh7 miR-122 Renilla luciferase sensor, 48 h; neutral wells = 0, positive control = 100;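 active = mean replicate activation score at least 90 and every replicate individually at or above 90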;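 also: higher luciferase means less miR-122 activity so hits act as miR-122 inhibitors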
# CAL PDZ FP-1 – inhibitors of human CAL PDZ peptide binding. Q9HD26. purified CAL PDZ, TMR-peptide fluorescence polarization, 1 h. inhibition, % at 24.9 µM. 300,000 compounds, 0.92% hits. AID 602252;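 active = mean inhibition of at least 30% with at least half of replicates also reaching 30%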;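 also: 0% = DMSO neutral control and 100% = excess unlabeled competitor peptide PRC23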
# CAL PDZ FP-2 – human CAL PDZ-peptide interaction inhibition. purified CAL PDZ, TMR-peptide fluorescence polarization, 1 h. inhibition, % at 20 µM. AID 504414. 330,000 compounds, 0.02% hits;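 active = highest replicate inhibition of at least 40%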;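 also: plate controls were DMSO neutral control wells for no effect and unlabeled competitor peptide control wells for full effect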
#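 Material – purified CerCALP PDZ construct · Detection – FP readout, S and P plane fluorescence · Measure – percent inhibition from loss of millipolarization · Controls – unlabelled peptide for full inhibition, DMSO wells as neutral · Probe or stimulus – TMR-labelled reporter peptide T*-PRC34 bound in PDZ groove · Times – 1 h at RT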
# Cneo AK release – causes C. neoformans cell lysis | adenylate kinase release luminescence, 4 h; normalised: neutral wells 0, clomiphene wells 100 | 360,000 compounds, 0.2% hits | lysis activity, % at 15 µM;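 active = mean lysis activity across replicates of at least 80%, whatever share of replicates individually reach that level; inactive = mean lysis activity below 80%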
#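 Test system: log-phase Cryptococcus neoformans yeast cells; Quantity: yeast cell density of 5 × 10^6 cells/mL; Buffer or medium: YPD; Doses: single compound concentration per well; Timing: 4 h at 37 °C static, read 1 h later; Measured by: AK luminescence; Read-out basis: lysis from increased AK signal; Control set: Clomiphene as positive control.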
# Numbers without * were called inactive; nt = no result given; ! = not active in a repeat; [ ] = remark or other dose.
SMILES,PglD inh,miR-122 sensor,CAL PDZ FP-1,CAL PDZ FP-2,Cneo AK release
COc1ccccc1OCC(O)Cn1nc(C)cc1C (stereo unspecified),-0.5,-0.4,74.1*,-1.2,0.6
CC1=CC(C)(C)N(S(=O)(=O)c2ccc(C)cc2)c2cc(C)ccc21,2.1,94.0*,-1.8,-2.8,-3.6
O=C(Nc1ccccc1)Nc1nccs1,-1.8,-8.4,6.1,-0.2,-0.6
CN1CCN(c2ccc(Cl)cc2NC(=O)C2COc3ccccc3O2)CC1 (stereo unspecified),-2.0,65.5,70.5*,-2.7,2.9
CCCC(=O)N1C[C@@H]2[C@H](c3ccccc31)[C@H](CO)N2C(=O)Nc1ccccc1,-1.5,12.8[16.7 µM],nt,nt,-7.0
COc1ccc(NC(=O)N2CCN(S(C)(=O)=O)CC2)c(OC)c1,nt,nt,38.1*,-2.9,nt
O=C(CCN1N=C(c2ccccc2)CCC1=O)NCCCN1CCOCC1,1.0,-5.9,64.4*,-0.7,5.1
Cc1ccc(C2=NN(CCC(=O)NCCCN3CCOCC3)C(=O)CC2)cc1,2.4,-2.0,-3.1,-0.6,0.2
CCCNC(=O)C[C@H]1CC[C@H]2[C@H](COc3ccc(NC(=O)Cc4cccs4)cc3C(=O)N2C)O1,0.9,166.7*[16.7 µM],nt,nt,-1.5
CN(C)Cc1cn(CC[C@H]2CC[C@H](NS(=O)(=O)c3ccc(-c4ccccc4)cc3)[C@@H](CO)O2)nn1,10.0,-17.7[16.7 µM],nt,nt,2.2
CCN(CC)S(=O)(=O)c1ccc(N2CCOCC2)c(NS(=O)(=O)c2cccs2)c1,1.5,nt,-5.4,0.3,0.1
C[C@H]1CN([C@@H](C)CO)S(=O)(=O)c2ccc(-c3cccnc3)cc2O[C@@H]1CN(C)CC1CC1,1.5,3.9[16.7 µM],nt,nt,-4.1
COC(=O)c1ccc(/C=N/OCC(=O)NC2CCCCCCC2)cc1,1.0,162.8*,nt,-1.5,-1.4
Cc1onc(-c2c(Cl)cccc2Cl)c1C(O)c1ccccc1 (stereo unspecified),-5.0,3.3,45.7*,nt,-1.4
C[C@@H]1CN([C@H](C)CO)C(=O)c2cccc(NC(=O)Nc3ccc(C(F)(F)F)cc3)c2O[C@H]1CN(C)Cc1ccc(-c2ccccc2)cc1,0.2,-1.2[16.7 µM],nt,nt,-7.1
C[C@@H]1CCCCO[C@@H](CN(C)C(=O)Nc2ccc(F)cc2)[C@@H](C)CN([C@@H](C)CO)C(=O)c2cc(NC(=O)CCC(F)(F)F)ccc2O1,2.5,9.6[16.7 µM],nt,nt,2.7
Cc1nc(SCC(=O)N2CCN(C(=O)c3ccco3)CC2)c2c(C)c(C)sc2n1,5.9,-18.9,30.9*,nt,-0.6
CCc1ccc(C(=O)NC(=S)NCc2cccnc2)cc1,5.4,nt,-2.5,-1.8,87.4*
NC(=S)NNC(=O)c1ccccc1Cl,nt,nt,34.5*,-0.8,nt
Cc1ccc(C(=O)NCc2ccco2)cc1S(=O)(=O)N1CCCCC1,0.1,10.3,-1.1,-3.3,-0.5
Cc1ccc(S(=O)(=O)/N=C(/Nc2nc(C)cc(C)n2)N2CCOCC2)cc1,-6.4,-12.6,-2.0,-0.6,0.1
COc1ccc(S(=O)(=O)Nc2cccc3c2O[C@H](CN(C)Cc2ccc(C(F)(F)F)cc2)[C@@H](C)CN([C@@H](C)CO)C3=O)cc1,-1.0,59.5[16.7 µM],nt,nt,39.7
CNC(=O)C[C@@H]1CC[C@@H]2[C@H](COc3ccc(NC(=O)Nc4cccc(F)c4)cc3C(=O)N2C)O1,nt,20.8[16.7 µM],nt,nt,nt
CCCn1c(=O)c(Cc2ccccc2)c(O)c2ccccc21,-2.8,-3.6,-1.9,nt,1.9
Cc1cc(Cl)c(S(=O)(=O)Nc2ccon2)cc1OCC(=O)NC1CCCCC1,-4.2,-11.1,-0.5,-2.2,-0.9
SMILES,PglD inh,miR-122 sensor,CAL PDZ FP-1,CAL PDZ FP-2,Cneo AK release
CCCN1CCN(CCCNC(=O)CN2C(=O)C(CC)Oc3ccccc32)CC1 (stereo unspecified),-4.4,-1.0,-0.6,-3.2,0.4
Cc1ccc(NC(=O)CCCOc2ccccc2)cc1S(=O)(=O)N1CCOCC1,-4.7,-3.4,nt,-0.6,-0.4
C[C@@H]1CN([C@@H](C)CO)C(=O)CCCn2cc(nn2)CO[C@@H]1CN(C)C(=O)NC1CCCC1,2.2,21.0[16.7 µM],nt,nt,117.2*
C=C(C)CCC(C)N1CCC(n2nccc2NC(=O)CCCc2ccccc2)CC1 (stereo unspecified),-2.9,-7.6,41.8*,1.0,-1.3
COc1ccc(/C=C/C(=O)OCC(=O)N2CCCCCC2)cc1OC,-4.5,nt,-8.5,-0.2,0.8
COCC#Cc1ccc2c(c1)O[C@@H](CN(C)S(=O)(=O)c1ccc(C)cc1)[C@@H](C)CN([C@@H](C)CO)S2(=O)=O,3.6,-8.1[16.7 µM],nt,nt,-4.0
Cc1ccccc1NS(=O)(=O)c1cc(C(=O)Nc2cccc(N(C)S(C)(=O)=O)c2)ccc1C,5.0,nt,-4.3,-3.0,1.1
COC(=O)CC1C(=O)NCCN1C(=O)c1ccc([N+](=O)[O-])cc1 (stereo unspecified),3.1,-1.7,69.6*,-1.2,1.5
CO[C@H]1CN(C)C(=O)c2cc(NC(=O)NC(C)C)ccc2OC[C@@H](C)N(C(=O)C2CCC2)C[C@H]1C,0.5,nt,nt,nt,53.5
O=C(C(c1ccccc1)c1ccccc1)N1CCN(Cc2ccccn2)CC1,-1.6,-5.6,30.6*,-0.5,-0.5
CCN(CC)c1ccc(S(=O)(=O)Nc2cc(Cl)ccc2Cl)cc1NC(=S)NC(=O)C1CCCC1,-4.8,284.6*,-5.0,-0.4,-1.1
CNC[C@H]1Oc2c(NS(=O)(=O)c3cccs3)cccc2C(=O)N([C@H](C)CO)C[C@@H]1C,-3.0,19.4[16.7 µM],-3.5,-0.5,95.6*!
CN(C)CCNc1nc(S(=O)(=O)c2ccccc2)c(Cl)s1,nt,nt,82.6*,-0.9,nt
O=C(Nc1nc2ccc(Br)cc2s1)c1ccco1,-0.5,3.8,nt,-4.1,-2.7
COC(=O)c1ccc2c(=O)n(CC3CCCO3)c(SCC(=O)Nc3ccccc3OC)nc2c1 (stereo unspecified),2.9,189.5*,-2.2,-0.3,0.4
CC(C)n1cc(NC(=O)c2cc(-c3ccccc3)on2)cn1,2.1,113.9*,-0.8,-2.1,1.3
O=C(COc1ncnc2sccc12)Nc1ccc2c(c1)OCCO2,-0.6,-3.1,44.2*,-1.2,-0.1
COc1ccccc1NC(=O)N(C)C[C@@H]1Oc2cc(Br)ccc2S(=O)(=O)N([C@@H](C)CO)C[C@H]1C,0.1,3.2[16.7 µM],nt,nt,49.1
CC(C)NC(=O)Nc1ccc2c(c1)C(=O)N([C@H](C)CO)C[C@H](C)[C@H](CN(C)S(=O)(=O)c1ccccc1)OCCCC[C@H](C)O2,-0.6,-1.7[16.7 µM],nt,nt,-1.8
CCOC(=O)C(NCc1ccco1)(NC(=O)c1ccccc1)C(F)(F)F (stereo unspecified),6.5,-4.0,42.9*,-1.1,0.7
O=C(CSc1nnc(-c2ccccn2)n1Cc1ccccc1)Nc1ccc2c(c1)OCO2,-3.0,6.2,32.1*,nt,-0.2
COc1ccc(NS(=O)(=O)c2ccc(N3CCOCC3)c(NC(=O)c3ccc(F)cc3)c2)cc1,2.4,179.1*,nt,-2.4,1.8
